According to ChEMBL document CHEMBL4513216, “Probing the Open Global Health Chemical Diversity Library for Multistage-Active Starting Points for Next-Generation Antimalarials” (ACS Infect Dis, 2020):

Experiment: Toxicity liver stage against HepG2, at 10uM
Assay type: cell-based
Parameters: test concentration 10 uM, cell line HepG2-A16-CD81EGFP
Conditions: human, HepG2-A16-CD81EGFP cells; read-out: INHIBITION
Method in brief: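 Uninfected HepG2-A16-CD81EGFP cells, 3 × 10^3 per well, 1536-well, plated on prespotted compound at 10 μM final, parasite-free screening media added to match infected plates; puromycin 10 μM positive, DMSO 0.5% negative; run in parallel with 48 h PbLuc assay at 37 °C, 5% CO2; viability by CellTiter-Glo luminescence, normalized to controls.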

SMILES | cytotoxicity at 10 µM [%]
Cc1sc(NS(=O)(=O)c2ccccc2)nc1C(=O)NC1CC1 | 5.73
CC(=O)NCC(=O)NCC1Cn2nnc(-c3cccc(F)c3)c2CO1 (stereo unspecified) | -6.77
CC(=O)N1CC2(CCN(C(=O)c3ccoc3)C2)C1 | 6.47
CCOc1cc(=O)n2c(c1C(=O)OCc1ccc(OC)cc1)CCCC2 | 5.95
Cc1ccc(C2CCCCCN2Cc2cn(C)nc2C)s1 (stereo unspecified) | -6.47
Cc1ncc(C(=O)N2CC(C(=O)N3CCCCCC3)C2)c(C)n1 | 6.39
COc1ccc2c(c1)c(-c1nc(C)ncc1CN)cn2C | 21.7
Cc1nc(C2CCN(S(C)(=O)=O)CC2)nc2c1CCC(=O)N2CC(C)C | 3.44
Cc1ccccc1CN1CCOC(c2nccc(CN(C)C)n2)C1 (stereo unspecified) | -9.19
O=C(c1ccncc1)N1CC[C@@H](O)[C@@H](O)[C@H](N2CCC(F)(F)CC2)C1 | -10
CNc1cc(CNC(=O)c2cccnc2)nc(-c2ccncc2)n1 | -9.88
Cc1csc(C(=O)N2CCCC(c3[nH]ncc3S(C)(=O)=O)C2)c1 (stereo unspecified) | -3.17
Cn1ccnc1Sc1ncc(C(=O)N2CCCCC2)cc1Cl | -61
CCOc1ccc(N(C)Cc2nnc(C)o2)cc1 | 9.46
O=C(CCNc1ccccc1)NC1CCN(C(=O)C2CCCCC2)CC1 | 6.72
CCn1cnnc1CCNS(=O)(=O)N1CCCC1c1ccco1 (stereo unspecified) | -136
CCOC1CCN(C(=O)NCc2ccc(C(=O)N(C)C(C)C)cc2)CC1 | -6.55
CCN1CCC(NC(=O)N(C)Cc2csc3ccccc23)CC1 | -45
CC(C)Oc1ccccc1CNC(=O)N(C)CC(F)F | -41.5

SMILES | cytotoxicity at 10 µM [%]
CCS(=O)(=O)N1CCc2c(cccc2NCc2ncc[nH]2)C1 | -42.9
O=C(c1c(F)cccc1Br)N1CCCOCC1 | 6.69
CC(C)CC(NCc1cccs1)c1ccccn1 (stereo unspecified) | 3.46
CC(=O)N1CCN(CC(=O)NCCCN(C)c2ccccc2)CC1 | 8.21
COc1cc2nc(NCc3ccc(C)nc3)nc(N)c2cc1OC | 2.94
CCS(=O)(=O)NCCNCc1ccc(Cl)c2cccnc12 | -0.969
CN(C)C1(CNc2ncc(Br)cn2)CCOCC1 | -8.66
CCOC1CCCN(C(=O)c2[nH]nc(C)c2Br)C1 (stereo unspecified) | 0.966
CCCc1[nH]n(C)c(=N)c1-c1ccc2c(c1)OCO2 | -51.5
CCN(C(=O)CN1CCC(c2n[nH]c(C3CC3)n2)CC1)C1CC1 | -2.07
O=S(=O)(Nc1c(F)cccc1N1CCCC1)c1cncc(F)c1 | 3.22
COC(C)c1cccc(NC(=O)N(CCC#N)Cc2ccccn2)c1 (stereo unspecified) | 13.1
CC1(C)CN=C(N2CCN(CC3CCCCO3)CC2)S1 (stereo unspecified) | -1.61
CC(NC(=O)N1CCC(CC(N)=O)CC1)c1csc2ccccc12 (stereo unspecified) | 1.73
Cc1ccc(OCCCNC(=O)Cc2nc3ncccn3n2)cc1 | -1.08
CC(C)NC(=O)CC(C)NCc1cc(Cl)ccc1F (stereo unspecified) | -40
CCOc1cc(F)ccc1NS(=O)(=O)c1cc(C)c(C(=O)O)s1 | -10
CCOCc1nn(C)c2c1CN(CCO)CC2 | -103
Cc1cnc(N2CCCC3(COCCN(c4nccs4)C3)C2)nc1 (stereo unspecified) | -112

SMILES | cytotoxicity at 10 µM [%]
CC(C)=CCN1CC2(CCN(C(=O)CCn3ccnc3C)CC2)CC1=O | -6.3
CNc1ncc(C(=O)N2CCC3(CC2)Nc2ccccc2NC3=O)cn1 | 1.02
COc1cc2c(cc1C1CC(=O)NCc3nc(N(C)C)sc31)CCC2 (stereo unspecified) | 1.16
COc1ccccc1-n1nc(-c2ccco2)n(CC(=O)NC2CC2)c1=O | 0.355
COc1cccc(C(C(=O)O)N2CCCN(c3ccnc(C)c3)CC2)c1 (stereo unspecified) | 4.98
O=C(O)c1cc(-c2ccoc2)cc(S(=O)(=O)NCc2ccccn2)c1 | -47.6
CC(C)Cc1ncc2c(n1)CN(c1cc(N3CCCC3)nc(N)n1)C2 | 0.489
COCCN(C/C=C/c1ccccc1)Cc1ccccn1 | 6.82
Cc1ccc(C(C)NCc2cn(CCC(N)=O)c3ccccc23)cc1C (stereo unspecified) | -1.69
CSc1nccc(N2CCCC(c3nccn3C(C)C)C2)n1 (stereo unspecified) | 7.72
O=C(NCc1c(F)cccc1Cl)c1cc(CN2CCCC(O)C2)on1 (stereo unspecified) | -44.9
CC(C)N1C[C@H](NC(=O)c2coc(COc3cccc(F)c3)n2)[C@@H](O)C1 | -145
Cc1cc(C)c2c(c1)NC(=O)C2CC(=O)O (stereo unspecified) | 9.13
c1ncc(-c2cn(CCSc3cnn[nH]3)nn2)cn1 | -41.7
CCOc1ccnc(NCc2nc(C)cc(=O)[nH]2)n1 | -8.42
Cc1ncsc1CCC(=O)NC1CCN(Cc2cccs2)CC1 | -3.09
CCCc1nc(N2CCCN3CCC[C@H]3C2)c2cnn(C)c2n1 | -129
N[C@H]1CN(CCOc2ccc(F)cc2)C[C@@H]1C1CC1 | -1.93
